According to ChEMBL document CHEMBL1126019, “Synthesis, stability, and biological evaluation of water-soluble prodrugs of a new echinocandin lipopeptide. Discovery of a potential clinical agent for the treatment of systemic candidiasis and Pneumocystis carinii pneumonia (PCP)” (J Med Chem, 1992):

What was measured:
Mus musculus = species on record: Mus musculus; assay: Minimum effect dose required to reduce the number of colony forming units in per gram kidney of mice after being challenged, by tail vein injection, with 5 X l0e4 cells of Candida albicans (MY 1055); format: functional
In short: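 DBA/2 mice (5 per dose level) were infected intravenously and dosed ip with vehicle sham or 1.5, 3.0 or 6.0 mg/kg twice daily for 4 days. On day 7 post-infection, kidneys were cultured on SDA (35 °C, 24 h) and CFU/g counted. MED99 is the dose giving ≥99% CFU/g reduction versus vehicle sham.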

Rattus norvegicus = species on record: Rattus norvegicus; assay: Minimum effect dose required to reduce the number of alveolor cyst load in rat Pneumocystis carinii pneumonia assay; format: functional
In short: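 Immunosuppressed Sprague-Dawley rats with confirmed infection (5 per dose level) were dosed subcutaneously, 0.15 and 0.60 mg/kg twice daily for 4 days. On day 5, lungs were homogenized and cysts counted microscopically in a known amount of homogenate. MED90 is the dose giving ≥90% cyst reduction versus vehicle sham controls.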

Fungi [1] = assay: Minimum fungicidal concentration against Candida parapsilosis MY 1010; format: functional, organism-based
In short: (§1)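 Clinical isolates in yeast nitrogen base with 1% dextrose, inoculated with about 5×10^3 CFU per well. Drug was tested by 2-fold serial dilution from 128 to 0.06 µg/mL, with growth for 24 h at 35 °C. 1.5-µL aliquots were then spotted onto Sabouraud dextrose agar and incubated at 35 °C for 24 h. MFC was the lowest concentration giving fewer than five colonies per spot. Duplicate determinations.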

[2] = Inhibitory activity against glucan synthesis; format: functional
Fungi [3] = assay: Minimum fungicidal concentration against Candida tropicalis MY 1012; format: functional, organism-based; in short: as §1
Fungi [4] = assay: Minimum fungicidal concentration against Candida albicans MY 1055; format: functional, organism-based; in short: as §1
Fungi [5] = assay: Minimum fungicidal concentration against Candida pseudotropicalis MY 1100; format: functional, organism-based
In short: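 Clinical isolates were inoculated at about 5×10^3 CFU into yeast nitrogen base with 1% dextrose, with drug in 2-fold dilutions from 128 to 0.06 µg/mL, and grown 24 h at 35 °C. Then 1.5 µL aliquots were spotted on Sabouraud dextrose agar and held 24 h at 35 °C. MFC is the lowest concentration giving fewer than five colonies per spot, from duplicate determinations.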

Fungi [6] = assay: Minimum fungicidal concentration against Candida albicans MY 1028; format: functional, organism-based; in short: as §1
Homo sapiens = species on record: Homo sapiens; assay: Hemolytic potential was determined as the minimum lytic concentration against human red blood cells; format: functional, cell-based
In short: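 Compounds were serially diluted in water containing 10% DMSO and added to whole human blood, then incubated 2 h at 37 °C. Red cell lysis was scored visually, and the lowest lytic concentration was recorded.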

SMILES	MED99 (Mus musculus)	MED90 (Rattus norvegicus)	Concentration (Fungi [1])	IC50 [2]	Concentration (Fungi [3])	Concentration (Fungi [4])	Concentration (Fungi [5])	Concentration (Fungi [6])	Concentration (Homo sapiens)
CCC(C)CC(C)CCCCCCCCC(=O)N[C@H]1C[C@@H](O)[C@@H](O)NC(=O)[C@@H]2[C@@H](O)CCN2C(=O)[C@H]([C@@H](O)CC(N)=O)NC(=O)[C@H]([C@H](O)[C@@H](O)c2ccc(OC(=O)NCC(=O)O)cc2)NC(=O)[C@@H]2C[C@@H](O)CN2C(=O)[C@H]([C@@H](C)O)NC1=O (some centres not stated)	> 6 mg/kg	> 0.3 mg/kg							
CCC(C)CC(C)CCCCCCCCC(=O)N[C@H]1C[C@@H](O)[C@@H](O)NC(=O)[C@@H]2[C@@H](O)CCN2C(=O)[C@H]([C@@H](O)CC(N)=O)NC(=O)[C@H]([C@H](O)[C@@H](O)c2ccc(OC(=O)OCCN(C)C)cc2)NC(=O)[C@@H]2C[C@@H](O)CN2C(=O)[C@H]([C@H](C)O)NC1=O (some centres not stated)			2 µg/mL	100 nM	0.125 µg/mL	0.25 µg/mL	1 µg/mL	0.125 µg/mL	50 µg/mL
CCC(C)CC(C)CCCCCCCCC(=O)N[C@H]1C[C@@H](O)[C@@H](O)NC(=O)[C@@H]2[C@@H](O)CCN2C(=O)[C@H]([C@@H](O)CC(N)=O)NC(=O)[C@H]([C@H](O)[C@@H](O)c2ccc(OC(=O)CCCC(=O)O)cc2)NC(=O)[C@@H]2C[C@@H](O)CN2C(=O)[C@H]([C@H](C)O)NC1=O (some centres not stated)				1000 nM	0.5 µg/mL	0.5 µg/mL	2 µg/mL	0.5 µg/mL	> 400 µg/mL
CCC(C)CC(C)CCCCCCCCC(=O)N[C@H]1C[C@@H](O)[C@@H](O)NC(=O)[C@@H]2[C@@H](O)CCN2C(=O)[C@H]([C@@H](O)CC(N)=O)NC(=O)[C@H]([C@H](O)[C@@H](O)c2ccc(OC(=O)N(C)CC(=O)O)cc2)NC(=O)[C@@H]2C[C@@H](O)CN2C(=O)[C@H]([C@H](C)O)NC1=O (some centres not stated)				> 1000 nM	1 µg/mL	2 µg/mL	8 µg/mL	2 µg/mL	25 µg/mL
CCC(C)CC(C)CCCCCCCCC(=O)N[C@H]1C[C@@H](O)[C@@H](O)NC(=O)[C@@H]2[C@@H](O)CCN2C(=O)[C@H]([C@@H](O)CC(N)=O)NC(=O)[C@H]([C@H](O)[C@@H](O)c2ccc(OC(=O)N(C)CC(=O)O)cc2)NC(=O)[C@@H]2C[C@@H](O)CN2C(=O)[C@H]([C@@H](C)O)NC1=O (some centres not stated)	> 6 mg/kg	> 0.6 mg/kg							
CCC(C)CC(C)CCCCCCCCC(=O)N[C@H]1C[C@@H](O)[C@@H](O)NC(=O)[C@@H]2[C@@H](O)CCN2C(=O)[C@H]([C@@H](O)CC(N)=O)NC(=O)[C@H]([C@H](O)[C@@H](O)c2ccc(OC(=O)CCCC(=O)O)cc2)NC(=O)[C@@H]2C[C@@H](O)CN2C(=O)[C@H]([C@@H](C)O)NC1=O (some centres not stated)	6 mg/kg	0.6 mg/kg							
CCC(C)CC(C)CCCCCCCCC(=O)N[C@H]1C[C@@H](O)[C@@H](O)NC(=O)[C@@H]2[C@@H](O)CCN2C(=O)[C@H]([C@@H](O)CC(N)=O)NC(=O)[C@H]([C@H](O)[C@@H](O)c2ccc(OC(=O)CCN)cc2)NC(=O)[C@@H]2C[C@@H](O)CN2C(=O)[C@H]([C@H](C)O)NC1=O (some centres not stated)			16 µg/mL	200 nM	0.5 µg/mL	1 µg/mL		1 µg/mL	100 µg/mL
CCC(C)CC(C)CCCCCCCCC(=O)N[C@H]1C[C@@H](O)[C@@H](O)NC(=O)[C@@H]2[C@@H](O)CCN2C(=O)[C@H]([C@@H](O)CC(N)=O)NC(=O)[C@H]([C@H](O)[C@@H](O)c2ccc(OC(=O)OCCN(C)C)cc2)NC(=O)[C@@H]2C[C@@H](O)CN2C(=O)[C@H]([C@@H](C)O)NC1=O.O=C(O)C(F)(F)F (some centres not stated)	6 mg/kg	0.6 mg/kg							
CCC(C)CC(C)CCCCCCCCC(=O)N[C@H]1C[C@@H](O)[C@@H](O)NC(=O)[C@@H]2[C@@H](O)CCN2C(=O)[C@H]([C@@H](O)CC(N)=O)NC(=O)[C@H]([C@H](O)[C@@H](O)c2ccc(OC(=O)NCCN(C)C)cc2)NC(=O)[C@@H]2C[C@@H](O)CN2C(=O)[C@H]([C@H](C)O)NC1=O (some centres not stated)				1000 nM	1 µg/mL	1 µg/mL	64 µg/mL	1 µg/mL	25 µg/mL
CCC(C)CC(C)CCCCCCCCC(=O)N[C@H]1C[C@@H](O)[C@@H](O)NC(=O)[C@@H]2[C@@H](O)CCN2C(=O)[C@H]([C@@H](O)CC(N)=O)NC(=O)[C@H]([C@H](O)[C@@H](O)c2ccc(OC(=O)CN)cc2)NC(=O)[C@@H]2C[C@@H](O)CN2C(=O)[C@H]([C@@H](C)O)NC1=O.Cl (some centres not stated)	3 mg/kg	0.6 mg/kg							
CCC(C)CC(C)CCCCCCCCC(=O)N[C@H]1C[C@@H](O)[C@@H](O)NC(=O)[C@@H]2[C@@H](O)CCN2C(=O)[C@H]([C@@H](O)CC(N)=O)NC(=O)[C@H]([C@H](O)[C@@H](O)c2ccc(OC(=O)CCN)cc2)NC(=O)[C@@H]2C[C@@H](O)CN2C(=O)[C@H]([C@@H](C)O)NC1=O.Cl (some centres not stated)	6 mg/kg	0.15 mg/kg							
CCC(C)CC(C)CCCCCCCCC(=O)N[C@H]1C[C@@H](O)[C@@H](O)NC(=O)[C@@H]2[C@@H](O)CCN2C(=O)[C@H]([C@@H](O)CC(N)=O)NC(=O)[C@H]([C@H](O)[C@@H](O)c2ccc(OC(=O)NCCC(=O)O)cc2)NC(=O)[C@@H]2C[C@@H](O)CN2C(=O)[C@H]([C@H](C)O)NC1=O (some centres not stated)			> 128 µg/mL	> 10000 nM	128 µg/mL	128 µg/mL		128 µg/mL	> 400 µg/mL
CCC(C)CC(C)CCCCCCCCC(=O)N[C@H]1C[C@@H](O)[C@@H](O)NC(=O)[C@@H]2[C@@H](O)CCN2C(=O)[C@H]([C@@H](O)CC(N)=O)NC(=O)[C@H]([C@H](O)[C@@H](O)c2ccc(OC(=O)CN)cc2)NC(=O)[C@@H]2C[C@@H](O)CN2C(=O)[C@H]([C@H](C)O)NC1=O (some centres not stated)				50 nM	< 0.06 µg/mL	0.5 µg/mL	2 µg/mL	1 µg/mL	100 µg/mL
CCC(C)CC(C)CCCCCCCCC(=O)N[C@H]1C[C@@H](O)[C@@H](O)NC(=O)[C@@H]2[C@@H](O)CCN2C(=O)[C@H]([C@@H](O)CC(N)=O)NC(=O)[C@H]([C@H](O)[C@@H](O)c2ccc(OC(=O)NCCN(C)C)cc2)NC(=O)[C@@H]2C[C@@H](O)CN2C(=O)[C@H]([C@@H](C)O)NC1=O.O=C(O)C(F)(F)F (some centres not stated)	6 mg/kg	0.6 mg/kg							
CCC(C)CC(C)CCCCCCCCC(=O)N[C@H]1C[C@@H](O)[C@@H](O)NC(=O)[C@@H]2[C@@H](O)CCN2C(=O)[C@H]([C@@H](O)CC(N)=O)NC(=O)[C@H]([C@H](O)[C@@H](O)c2ccc(OC(=O)NCC(=O)O)cc2)NC(=O)[C@@H]2C[C@@H](O)CN2C(=O)[C@H]([C@H](C)O)NC1=O (some centres not stated)				> 10000 nM	8 µg/mL	4 µg/mL	32 µg/mL	4 µg/mL	> 400 µg/mL
CCC(C)CC(C)CCCCCCCCC(=O)N[C@H]1C[C@@H](O)[C@@H](O)NC(=O)[C@@H]2[C@@H](O)CCN2C(=O)[C@H]([C@@H](O)CC(N)=O)NC(=O)[C@H]([C@H](O)[C@@H](O)c2ccc(O)cc2)NC(=O)[C@@H]2C[C@@H](O)CN2C(=O)[C@H]([C@@H](C)O)NC1=O (some centres not stated)	3 mg/kg	0.15 mg/kg							
CCC(C)CC(C)CCCCCCCCC(=O)N[C@H]1C[C@@H](O)[C@@H](O)NC(=O)[C@@H]2[C@@H](O)CCN2C(=O)[C@H]([C@@H](O)CC(N)=O)NC(=O)[C@H]([C@H](O)[C@@H](O)c2ccc(OC(=O)NCCC(=O)O)cc2)NC(=O)[C@@H]2C[C@@H](O)CN2C(=O)[C@H]([C@@H](C)O)NC1=O (some centres not stated)	> 6 mg/kg	> 0.6 mg/kg							
